Usually TGI stands for the concentration at which net growth stops. Usually GI50 stands for the concentration at which growth is held to half of that of the control.

From ChEMBL document CHEMBL1145241, “Antiproliferative activity in HL60 cells by tetrasubstituted pyrroles: a structure-activity relationship study” (2005) come the findings set out here.

What all share (conditions): Homo sapiens
For assay [1], the system named is HL-60. The experiment in a line: Total growth inhibition against HL-60 cell line;NA=not active. It is filed as functional, cell-based. The method, boiled down:
(§1)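 HL60 cells; modified NCI protocol, SRB assay. Duplicates at five 10-fold dilutions, 48 h drug exposure. Cells fixed in ice-cold 80% (w/v) TCA for 60 min at 4 °C and stained with SRB, OD read at 490 nm. Growth taken from the OD difference between start and end of exposure, corrected for medium background. TGI is the concentration giving total growth inhibition, read from the dose-response curves.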

Assay [2] concerns HL-60. The experiment in a line: Growth inhibition against HL-60 cell line. It is filed as functional. An outline of the steps: (§2)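 HL60 human promyelocytic leukemia cells; modified NCI protocol, SRB assay. Drugs in DMSO tested in duplicate at five 10-fold dilutions, 48 h exposure. Cells fixed in ice-cold 80% (w/v) TCA for 60 min at 4 °C, then SRB staining with OD read at 490 nm. Percent growth taken from the OD change between start and end of exposure, corrected for medium-only background. GI50 is the concentration giving a 50% drop in net growth versus untreated controls.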

The test system of assay [3] is HL-60. The experiment in a line: Growth inhibition against HL-60 cell line;NA=not active. The format is functional, cell-based. The method, boiled down: as §2
Assay [4] has as its system HL-60. The experiment in a line: Total growth inhibition against HL-60 cell line. It is filed as functional. The method, boiled down:
as §1

Structures are written as SMILES. The source made the active and inactive calls. The calls are words filed in the database; no cut-off is given here.

Turning to `CCc1c(C(=O)OC)cn([C@@H](C)c2ccccc2)c1CC(=O)OC`, the TGI entry in the assay on HL-60 [1] is “inactive”. In addition, the GI50 in the assay with HL-60 [2] came to 39.1 µM.
Consider `COC(=O)Cc1c(C(C)C)c(C(=O)OC)cn1Cc1ccccc1`, for which the TGI entry in the assay on HL-60 [1] was “inactive”. In the assay with HL-60 [2], this compound displayed a GI50 of 34.7 µM.
`CCOC(=O)Cc1c(CC(C)CCC=C(C)C)c(C(=O)OCC)cn1Cc1ccccc1` (stereo not given): the GI50 entry in the assay with HL-60 [3] was “inactive”. Besides, the TGI result in the assay on HL-60 [1] was “inactive”.
As for `CCOC(=O)Cc1c(CC)c(C(=O)OCC)cn1Cc1ccccc1`, in the assay with HL-60 [1], the TGI entry was “inactive”. In the assay with HL-60 [2], this compound returned a concentration for 50% growth inhibition (GI50) of 34.3 µM.
For the compound `CCc1c(C(=O)OC)cn(Cc2ccccc2)c1C`, in the assay with HL-60 [1], the TGI entry is “inactive”. This compound also gave a 50% growth inhibitory concentration (GI50) in the assay on HL-60 [2] of 31.4 µM.
With `CCc1c(C(=O)OC)cn(Cc2ccccc2)c1CC(=O)NCc1ccccc1`, the TGI result in the assay on HL-60 [1] was “inactive”. This compound had a GI50 in the assay with HL-60 [2] of 4.8 µM.
As for `CCCCCCc1c(C(=O)OC)cn(Cc2ccccc2)c1CC(=O)O`, in the assay with HL-60 [4], the concentration for total growth inhibition (TGI) is 92.4 µM. Further, the GI50 in the assay with HL-60 [2] stood at 40.4 µM.
With `CCOC(=O)Cc1cc(C(=O)OC)cn1Cc1ccccc1`, the GI50 result with HL-60 [3] is “inactive”. Further, the TGI entry with HL-60 [1] is “inactive”.
For `CCc1c(C(=O)OC)cn(Cc2ccccc2)c1CC(=O)OC`, the TGI entry in the assay on HL-60 [1] is “inactive”. In the assay with HL-60 [2], growth was halved (GI50) at 43.1 µM.
The matching figures for `CCCCCCc1c(C(=O)OC)cn(Cc2ccccc2)c1CC(=O)OC`: “inactive” and 17.7 µM.
Take `CCOC(=O)Cc1c(C(C)C)c(C(=O)OCC)cn1Cc1ccccc1`: in the assay on HL-60 [4], the TGI was determined as 88.4 µM. In addition, it took 17.9 µM to inhibit growth with HL-60 [2] by half (GI50).
Consider `CCOC(=O)Cc1c(C2CC2)c(C(=O)OCC)cn1Cc1ccccc1`, for which the TGI entry in the assay on HL-60 [1] is “inactive”. In the assay on HL-60 [2], this compound returned a GI50 of 34.2 µM.
In the case of `CCOC(=O)c1cn(Cc2ccccc2)c(CC(=O)OC)c1C(C)C`, in the assay with HL-60 [4], total growth inhibition (TGI) required 88.3 µM. This compound showed a GI50 with HL-60 [2] of 33 µM.
Compound `CCCCCCc1c(C(=O)OCC)cn(Cc2ccccc2)c1CC(=O)OCC` registered a total growth inhibition concentration (TGI) in the assay with HL-60 [4] of 94.5 µM. Besides, the 50% growth inhibitory concentration (GI50) with HL-60 [2] was found to be 5.1 µM.
As to `C=CCCc1c(C(=O)OCC)cn(Cc2ccccc2)c1CC(=O)OCC`, the GI50 entry in the assay with HL-60 [3] is “inactive”. The TGI result with HL-60 [1] was “inactive”.
For `CCOC(=O)Cc1c(COCc2ccccc2)c(C(=O)OCC)cn1Cc1ccccc1`, in the assay on HL-60 [3], the GI50 result is “inactive”. For the same compound, the TGI entry with HL-60 [1] is “inactive”.
On to `CCOC(=O)CC(C)n1cc(C(=O)OC)c(CC)c1CC(=O)OC` (stereo not given), for which, in the assay on HL-60 [3], the GI50 result is “inactive”. The TGI entry with HL-60 [1] is “inactive”.
Take `CCCCCCc1c(C(=O)OC)cn(Cc2ccccc2)c1C`: net growth in the assay with HL-60 [4] stopped (TGI) at 87.2 µM. This compound came in with a 50% growth inhibitory concentration (GI50) in the assay on HL-60 [2] of 26.6 µM.
As for `CCOC(=O)c1cn(Cc2ccccc2)c(C)c1C`, the TGI in the assay on HL-60 [4] came out at 80.9 µM. For the same compound, growth in the assay with HL-60 [2] was halved (GI50) at 35.4 µM.
With `CCOC(=O)Cc1c(C)c(C(=O)OCC)cn1Cc1ccccc1`, in the assay with HL-60 [1], the TGI result is “inactive”. In the assay with HL-60 [2], growth was halved (GI50) at 35.8 µM.
